The values below come from article PMC5305809 (ACS chemical biology, 2016).

The target in one assay is T1, HDAC8 (Homo sapiens, UniProt Q9BY41).
T1 sequence (Q9BY41 1-377): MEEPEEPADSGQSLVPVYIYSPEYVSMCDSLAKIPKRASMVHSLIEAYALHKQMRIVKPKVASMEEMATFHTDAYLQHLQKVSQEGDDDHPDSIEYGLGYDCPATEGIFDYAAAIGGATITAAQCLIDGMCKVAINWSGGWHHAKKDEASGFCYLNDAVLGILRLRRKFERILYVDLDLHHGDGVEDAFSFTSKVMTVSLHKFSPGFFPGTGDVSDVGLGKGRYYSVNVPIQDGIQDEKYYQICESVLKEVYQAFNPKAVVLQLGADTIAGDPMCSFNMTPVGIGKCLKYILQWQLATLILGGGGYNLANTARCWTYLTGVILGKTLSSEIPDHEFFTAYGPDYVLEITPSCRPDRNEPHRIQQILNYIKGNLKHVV
Briefly: HDAC8 kinetics assay on H3K9 acyl peptides. The class given is biochemical. To be noted: for kcat/Km: from slope of linear plot where kcat ND.

Assay [1] relates to Jurkat cells. Put plainly: Western blot for global protein lysine acetylation. To be noted: Jurkat cells treated with 25 μM HDAC inhibitor. The class given is cell-based. Put shortly: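 Jurkat cells in RPMI 1640 with 10% FBS, exposed to test compound (25 μM) for 15 hrs. Cells lysed in 4% SDS buffer with protease inhibitor cocktail and nuclease, protein quantified by BCA.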
On the technique in general: In western blotting, separated proteins are transferred to a membrane and probed.

The subject of the next assay is MDA-MB 231 cells. Briefly: Global fatty acylation by metabolic labeling. The class given is cell-based. Put shortly: (§1)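 Cells grown in DMEM with 10% FBS at 37 °C, 5% CO2. They were pretreated with test compound or DMSO, then cultured with Alk12, an alkyne myristic acid analogue, for metabolic labeling. Labeled proteins were clicked to BODIPY-azide and precipitated. Cysteine acylation was removed with 0.5 M hydroxylamine pH 8.0 at 95 °C for 7 min. Read-out was in-gel fluorescence after SDS-PAGE.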

A further assay relates to HeLa cells. Briefly: Global fatty acylation by metabolic labeling. Format: cell-based. The method, boiled down:
as §1

The next assay concerns HEK-293T cells. Briefly: Global fatty acylation by metabolic labeling. Format: cell-based, human. The method, boiled down:
as §1

Assay [2] has as its system Jurkat cells. Briefly: Global fatty acylation by metabolic labeling. The class given is cell-based. The conditions noted are these: 25 μM inhibitor, 15 hrs.
Where [3] appears, read: recombinant HDAC8 from E. coli, 1 μM, 37 °C, 1 hr, pH 8, duplicate, ± S.D., SD.
The mark [4] stands for this setting: recombinant HDAC8 from E. coli, 1 μM, 37 °C, 1 hr, pH 8, duplicate, ± S.D.
[5] abbreviates: recombinant HDAC8 from Sf9 insect cells.

For orientation: Km means the substrate concentration at which the rate is half of its maximum. Consider KQTARKSTGGWW [Octanoyl H3K9], for which, on HDAC8 (setting [3]), the Km stood at 146 ± 10.3 µM and the kcat is on record as 0.0202 ± 0.0005 S^−1.

Consider `COc1ccc(Cn2ccc3ccc(C(=O)NO)cc32)cc1` [PCI-34051], for which, in the assay on Jurkat cells [1], the “global lysine acetylation level (Western blot)” value (from here on “global lysine acetylation level”) was “did not noticeably increase protein lysine acetylation”. For the same compound, the “fatty acylation vs DMSO control (Alk12 labeling)” value with MDA-MB 231 cells, with HeLa cells and in the assay with HEK-293T cells was “slightly increased fatty acylation” throughout. The “global protein lysine fatty acylation vs control (Alk12 labeling)” value with Jurkat cells [2] is recorded as “exhibited enhanced global protein lysine fatty acylation”.

Turning to KQTARKSTGGWW [Myristoyl H3K9], the “demyristoylation catalytic efficiency relative to deacetylation” value at HDAC8 (HDAC8 purified from Sf9 insect cells, myristoyl- vs acetyl-H3K9) is given as above 2 times. In addition, at HDAC8 (setting [4]), the Michaelis-Menten constant (Km) was around 16 µM. At HDAC8 (setting [3]), the Km is 15.8 ± 5.1 µM and the kcat was 0.0019 ± 0.0003 S^−1. Besides, on HDAC8 (setting [5]), the Km amounted to 60.5 µM, the kcat was 0.0755 ^b S^−1 and the kcat/Km is 1,246 ^b S^−1.M^−1.

As to KQTARKSTGGWW [Butyryl H3K9], the Km at HDAC8 (setting [4]) is above 200 µM.

In the case of KQTARKSTGGWW [Palmitoyl H3K9], on HDAC8 (setting [3]), the Km turned out to be 18.3 ± 7.4 µM and the kcat was found to be 0.0005 ± 0.00007 S^−1.

For `Nc1ccccc1NC(=O)c1ccc(CNc2nccc(-c3cccnc3)n2)cc1` [Mocetinostat], in the assay with Jurkat cells [1], the “global lysine acetylation level” value is “did not noticeably increase protein lysine acetylation”. In addition, in the assay on Jurkat cells [2], the “global protein lysine fatty acylation vs control (Alk12 labeling)” value is given as “only PCI-34051-treated Jurkat cells exhibited enhanced global protein lysine fatty acylation”.

As to KQTARKSTGGWW [Dodecanoyl H3K9], at HDAC8 (setting [3]), the Km is 69.5 ± 10.1 µM and the kcat came to 0.0123 ± 0.0013 S^−1.

In the case of KQTARKSTGGWW [Acetyl H3K9], on HDAC8 (setting [4]), the Michaelis constant (Km) is above 600 µM. For the same compound, on HDAC8 (setting [5]), the Km is above 300 µM and the kcat/Km is 480.8 ^b S^−1.M^−1.

As to `O=C(CCCCCCC(=O)Nc1ccccc1)NO` [SAHA], the “global lysine acetylation level” value with Jurkat cells [1] is “predominantly increased the acetylation of protein bands around 55 kDa”. In the assay with Jurkat cells [2], the “global protein lysine fatty acylation vs control (Alk12 labeling)” value was “much lower than the control”.

Consider `Cc1[nH]c2ccccc2c1CCNCc1ccc(/C=C/C(=O)NO)cc1` [Panobinostat], for which, in the assay with Jurkat cells [1], the “global lysine acetylation level” value is recorded as “predominantly increased the acetylation of protein bands around 55 kDa”. Besides, in the assay on Jurkat cells [2], the “global protein lysine fatty acylation vs control (Alk12 labeling)” value was “much lower than the control”.
